Here are results for 18 compounds from ChEMBL document CHEMBL1141230, “Synthesis and pharmacology of willardiine derivatives acting as antagonists of kainate receptors” (J Med Chem, 2005).

Each structure is given as a SMILES string.

The target of assay [1] is T1, Glutamate receptor ionotropic, AMPA (Rattus norvegicus, UniProt P19490+P19491+P19492+P19493). The experiment in a line: (§1) Antagonist activity on AMPA receptor expressed on rat motoneurons by its ability to reduce the fast component dorsal root evoked ventral root potential (fDR-VRP). It is filed as functional.
The target in assay [2] is Glutamate receptor ionotropic, kainate 1 (Rattus norvegicus, UniProt P22756). Briefly: Antagonism on GLUK5 containing kainate induced depolarization of isolated neonatal rat dorsal root C-fibers. It is filed as functional.
Glutamate receptor ionotropic, kainate 1, sequence (P22756 whole entry): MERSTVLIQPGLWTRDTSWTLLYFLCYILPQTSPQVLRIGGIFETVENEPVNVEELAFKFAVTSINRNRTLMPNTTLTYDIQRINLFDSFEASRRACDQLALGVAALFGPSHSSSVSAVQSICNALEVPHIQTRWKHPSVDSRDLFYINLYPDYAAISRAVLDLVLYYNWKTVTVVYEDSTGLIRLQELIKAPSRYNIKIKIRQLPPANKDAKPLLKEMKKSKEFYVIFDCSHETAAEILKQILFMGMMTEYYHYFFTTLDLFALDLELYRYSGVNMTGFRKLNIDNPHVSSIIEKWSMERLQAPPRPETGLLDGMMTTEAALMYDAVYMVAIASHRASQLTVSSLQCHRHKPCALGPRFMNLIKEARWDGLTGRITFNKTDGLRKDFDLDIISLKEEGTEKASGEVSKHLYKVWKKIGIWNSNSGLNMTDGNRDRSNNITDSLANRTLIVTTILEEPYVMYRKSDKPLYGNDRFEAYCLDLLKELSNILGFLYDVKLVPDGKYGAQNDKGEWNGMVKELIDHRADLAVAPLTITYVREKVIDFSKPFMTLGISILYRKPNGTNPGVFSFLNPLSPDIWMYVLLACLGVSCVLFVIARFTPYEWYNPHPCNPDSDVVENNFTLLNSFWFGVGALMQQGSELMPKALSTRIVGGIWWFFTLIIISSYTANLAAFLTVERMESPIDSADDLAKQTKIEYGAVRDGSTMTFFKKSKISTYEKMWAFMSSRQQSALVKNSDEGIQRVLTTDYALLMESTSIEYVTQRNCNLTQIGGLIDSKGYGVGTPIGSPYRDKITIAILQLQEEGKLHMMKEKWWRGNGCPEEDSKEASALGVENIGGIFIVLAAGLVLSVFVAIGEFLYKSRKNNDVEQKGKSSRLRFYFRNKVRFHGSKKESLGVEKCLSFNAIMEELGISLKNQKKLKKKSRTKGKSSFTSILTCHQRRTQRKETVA
Assay [3] deals with T1, Glutamate receptor ionotropic, AMPA. Briefly: Displacement of [3H](S)-5-fluorowillardiine from AMPA receptor in rat brain membrane. It is filed as cell membranes.
Assay [4] addresses Glutamate receptor ionotropic, kainate 2 (Rattus norvegicus, UniProt P42260). The experiment in a line: (§2) Displacement of [3H]kainate from rat GLUK6 receptor expressed in HEK293 cells. Type of assay: cell-based.
In assay [5] the target is Glutamate receptor ionotropic, kainate (Rattus norvegicus). The experiment in a line: Displacement of [3H]SYM2081 from kainate receptor in rat brain membrane.
In assay [6] the target is Glutamate receptor ionotropic, AMPA (Rattus norvegicus, UniProt P19491+P19492+P19493+P19490). Described as §1. Type of assay: functional.
The target in assay [7] is Glutamate receptor ionotropic, kainate 1 (Rattus norvegicus) (UniProt P22756). Briefly: Percentage depression of GLUK5 containing kainate induced depolarization on isolated neonatal rat dorsal root C-fibers at 200 uM. It is filed as functional.
Glutamate receptor ionotropic, kainate 1 (Rattus norvegicus), sequence (P22756 whole entry): as above
The target in assay [8] is Glutamate receptor ionotropic, kainate 2 (Rattus norvegicus) (UniProt P42260). The assay is described as §2. Type of assay: cell-based.
Glutamate receptor ionotropic, kainate 2 (Rattus norvegicus), sequence (P42260 whole entry): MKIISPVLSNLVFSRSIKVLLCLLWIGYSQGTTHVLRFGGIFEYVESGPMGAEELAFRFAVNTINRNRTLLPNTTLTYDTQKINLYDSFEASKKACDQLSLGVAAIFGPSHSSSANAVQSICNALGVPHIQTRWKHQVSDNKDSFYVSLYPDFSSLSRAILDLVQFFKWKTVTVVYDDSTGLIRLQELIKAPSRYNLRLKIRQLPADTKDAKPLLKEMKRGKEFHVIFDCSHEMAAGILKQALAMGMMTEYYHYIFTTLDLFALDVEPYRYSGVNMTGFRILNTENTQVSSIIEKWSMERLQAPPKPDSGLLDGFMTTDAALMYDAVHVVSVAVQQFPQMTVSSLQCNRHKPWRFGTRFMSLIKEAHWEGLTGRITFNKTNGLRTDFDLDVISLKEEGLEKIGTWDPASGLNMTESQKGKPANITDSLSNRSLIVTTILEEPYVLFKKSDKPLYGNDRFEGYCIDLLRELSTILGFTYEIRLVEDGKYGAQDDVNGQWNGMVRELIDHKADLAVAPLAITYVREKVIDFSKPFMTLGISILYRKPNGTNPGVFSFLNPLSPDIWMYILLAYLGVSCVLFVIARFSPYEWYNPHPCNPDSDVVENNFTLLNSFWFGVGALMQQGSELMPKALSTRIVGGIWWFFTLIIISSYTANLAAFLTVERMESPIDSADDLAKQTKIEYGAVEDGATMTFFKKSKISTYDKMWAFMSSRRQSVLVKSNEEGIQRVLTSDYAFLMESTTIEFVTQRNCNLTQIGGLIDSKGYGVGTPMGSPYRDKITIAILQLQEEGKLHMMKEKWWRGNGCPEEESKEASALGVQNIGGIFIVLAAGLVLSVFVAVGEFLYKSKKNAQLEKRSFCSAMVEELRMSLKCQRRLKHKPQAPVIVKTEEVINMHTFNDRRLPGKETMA
The target of assay [9] is Glutamate receptor ionotropic, kainate 1 (Homo sapiens) (UniProt P39086). Briefly: Inhibitory effect on glutamate-induced calcium influx at homomeric human GLUK5 receptor expressed in HEK293 cells. Type of assay: functional, cell-based. Put shortly:
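HEK293 cells stably expressing human GLUK5(Q), calcium fluorescence assay (FLIPR) in presence of concanavalin A. Antagonist added alone first, then with 100 µM glutamate. Curves fitted with slope fixed at 1; Kb from IC50 via Cheng-Prusoff using glutamate EC50 determined in same plate.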

Assay [10] in a line: Inhibitory effect on glutamate-induced calcium influx at homomeric human GLUK5/GLUK2 receptor clone expressed in HEK293 cells. It is filed as functional. Put shortly: (§3)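 HEK293 lines stably coexpressing human GLUK5 with GLUK2 or GLUK6 (GLUK5(R)/GLUK6(Q)), FLIPR calcium assay with concanavalin A present. Antagonist given alone at first addition, then with 100 µM glutamate at second. Curves fit with slope 1, top/bottom fixed at 100%/0%. Kb = IC50/(1+[Glu]/EC50 Glu), glutamate EC50 from curves on same plate.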

A short description of assay [11]: Inhibitory effect on glutamate-induced calcium influx at homomeric human GLUK5/GLUK6 receptor clone expressed in HEK293 cells. It is filed as functional. Summed up:
as §3

Glutamate receptor ionotropic, kainate 2, sequence (P42260 whole entry): as above
Glutamate receptor ionotropic, kainate 1 (Homo sapiens), sequence (P39086 whole entry): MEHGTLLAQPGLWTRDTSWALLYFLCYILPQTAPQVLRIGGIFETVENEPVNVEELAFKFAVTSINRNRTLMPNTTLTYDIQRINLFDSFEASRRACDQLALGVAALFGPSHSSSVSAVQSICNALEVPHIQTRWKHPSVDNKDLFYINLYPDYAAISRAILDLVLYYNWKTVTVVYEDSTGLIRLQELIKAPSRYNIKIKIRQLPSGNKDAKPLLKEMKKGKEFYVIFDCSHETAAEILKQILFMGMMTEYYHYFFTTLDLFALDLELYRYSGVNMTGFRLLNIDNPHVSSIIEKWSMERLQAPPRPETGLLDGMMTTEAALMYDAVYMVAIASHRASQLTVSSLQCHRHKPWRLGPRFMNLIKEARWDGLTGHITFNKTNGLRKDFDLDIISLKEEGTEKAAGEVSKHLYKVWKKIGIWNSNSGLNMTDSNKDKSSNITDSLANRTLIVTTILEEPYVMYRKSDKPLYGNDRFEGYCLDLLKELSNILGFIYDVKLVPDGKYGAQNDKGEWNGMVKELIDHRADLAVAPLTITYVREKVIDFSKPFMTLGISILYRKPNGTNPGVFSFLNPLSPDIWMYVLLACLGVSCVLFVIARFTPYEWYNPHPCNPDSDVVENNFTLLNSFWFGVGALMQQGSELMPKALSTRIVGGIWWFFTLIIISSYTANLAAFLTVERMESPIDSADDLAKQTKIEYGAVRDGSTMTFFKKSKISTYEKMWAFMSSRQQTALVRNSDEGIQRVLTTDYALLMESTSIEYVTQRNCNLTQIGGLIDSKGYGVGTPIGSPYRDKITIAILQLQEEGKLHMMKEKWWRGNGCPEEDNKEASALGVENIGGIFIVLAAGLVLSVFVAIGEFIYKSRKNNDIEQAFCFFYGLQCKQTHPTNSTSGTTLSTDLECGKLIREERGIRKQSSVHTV

In [1], `N[C@@H](Cn1ccc(=O)n(CCCC(=O)O)c1=O)C(=O)O` yielded an IC50 of 136 µM. In assay [2], binding was characterised by a dissociation constant (Kd) of 60.5 µM. Moreover, the Ki in assay [3] was 17.8 µM; in assay [4], over 1000 µM; in assay [5], 96.2 µM.

`N[C@@H](Cn1ccc(=O)n(CC(=O)O)c1=O)C(=O)O` registered an IC50 in [1] of 287 µM. Besides, in [3], affinity was put at a Ki of 195 µM.

In the case of `N[C@@H](Cn1cc([N+](=O)[O-])c(=O)n(CCC(=O)O)c1=O)C(=O)O`, the IC50 in assay [1] came to 79.9 µM. In addition, the Ki in assay [4] was over 100 µM.

On to `N[C@@H](Cn1c(=O)ccn(CC(=O)O)c1=O)C(=O)O`, for which the figures for the Ki in [3], in assay [4] and in assay [5] were over 1000 µM, over 100 µM and over 500 µM, respectively.

On to `Cn1c(=O)ccn(C[C@H](N)C(=O)O)c1=O`, for which the IC50 result in assay [6] was “Agonist”. In assay [4], this compound displayed a Ki of over 100 µM.

The compound `N[C@@H](Cn1ccc(=O)n(Cc2ccc(C(=O)O)cc2)c1=O)C(=O)O` came in with a Kd in assay [2] of 9.25 µM. Besides, the Ki in [4] was over 100 µM.

In assay [7], `N[C@H](Cn1ccc(=O)n(CCCC(=O)O)c1=O)C(=O)O` returned an Activity of 22.8%. Moreover, the Ki in assay [3] is 149 µM; in assay [5], over 500 µM.

Take `N#Cc1cc2c(cc1[N+](=O)[O-])=NC(=O)C(=O)N=2`: the affinity in assay [2], expressed as Kd, was 1.66 µM. In addition, the Ki in [4] worked out at 1.05 µM.

With `N[C@@H](Cn1cc(I)c(=O)n(CCC(=O)O)c1=O)C(=O)O`, half-maximal inhibition in assay [1] (IC50) required 13.7 µM. This compound also came in with a Kd in assay [2] of 8.17 µM. Besides, the values for the inhibition constant (Ki) in assay [3], in [4] and in assay [5] were 5 µM, over 100 µM and 52.7 µM, respectively.

`C=C(C)[C@H]1CN[C@H](C(=O)O)[C@H]1CC(=O)O` returned a Bmax in [8] of 1.53 pmol/mg.

Regarding `N[C@@H](Cn1cc(I)c(=O)n(Cc2ccccc2C(=O)O)c1=O)C(=O)O`, the IC50 in assay [1] was found to be 74.1 µM. In assay [2], this compound came in with a Kd of 0.209 µM. In [4], this compound registered a Ki of over 100 µM.

`N[C@H](Cn1ccc(=O)n(CCC(=O)O)c1=O)C(=O)O` had an Activity in assay [7] of 13.2%. This compound came in with a Ki in [4] of over 100 µM.

Regarding `N[C@@H](CNC(=O)NCc1cccc(C(=O)O)c1)C(=O)O`, the IC50 in [1] is over 1000 µM.

As to `N[C@H](Cn1ccc(=O)n(Cc2ccccc2C(=O)O)c1=O)C(=O)O`, the IC50 in assay [1] was over 100 µM. Also, the Kd in assay [2] is over 100 µM. Moreover, in assay [4], the Ki is over 1000 µM.

As for `N[C@@H](Cn1ccc(=O)n(CCC(=O)O)c1=O)C(=O)O`, in assay [2], binding was put at a Kd of 73.1 µM. In addition, the Ki in [4] was over 100 µM.

With `NC(Cn1ccc(=O)n(Cc2ccccc2C(=O)O)c1=O)C(=O)O` (racemic), the Kb was 0.6 µM in assay [9], 1 µM in assay [10] and 0.8 µM in assay [11]. Moreover, the IC50 in assay [1] came out at 97.6 µM. This compound came in with an equilibrium dissociation constant (Kd) in [2] of 1.09 µM. The compound further registered a Ki in [4] of over 1000 µM.

As to `N[C@@H](Cn1ccc(=O)n(Cc2cccc(C(=O)O)c2)c1=O)C(=O)O`, binding in assay [2] was characterised by a dissociation constant (Kd) of 49.1 µM. The compound further yielded a Ki in assay [4] of over 1000 µM.

With `N[C@@H](Cn1ccc(=O)n(Cc2ccccc2C(=O)O)c1=O)C(=O)O`, the IC50 in assay [1] is 106 µM. This compound also came in with a Kd in [2] of 0.402 µM. In addition, in [4], the Ki was over 1000 µM.
